{
  "source": "ChEMBL document CHEMBL1157729",
  "about": "“Structure-activity relationship and mechanism of action studies of manzamine analogues for the control of neuroinflammation and cerebral infections” (J Med Chem, 2010)",
  "key": {"[1]": {"test_system": "Cryptococcus neoformans", "test": "Antifungal activity against Cryptococcus neoformans ATCC 90113", "assay_type": "functional, organism-based", "in_short": "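Broth microdilution per modified CLSI method; samples serially diluted in 20% DMSO/saline, tested in duplicate; inocula set by OD630 of suspensions in incubation broth; growth read at 630 nm before and after incubation; amphotericin B drug control.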"}, "[2]": {"test_system": "Plasmodium berghei", "test": "Antiplasmodial activity against Plasmodium berghei NK65 infected in Swiss Webster mice (Mus musculus) assessed as inhibition of parasitaemia at 3.3 mg/kg, perorally administered 1 day after infection for 3 days measured after 5 days post infection", "assay_type": "functional", "details": "route oral", "in_short": "(§1)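 Male Swiss Webster mice (18-20 g, ≥5/group) inoculated i.p. with 2×10^7 P. berghei NK-65 parasitized RBC; oral dosing (100 μl, SSV or dilute HCl vehicle) once daily for 3 days from day 1; Giemsa-stained tail blood smears days 5–28; inhibition is % decrease versus untreated controls on day 5.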"}, "[3]": {"test_system": "Plasmodium berghei", "test": "Antiplasmodial activity against Plasmodium berghei NK65 infected in Swiss Webster mice (Mus musculus) assessed as inhibition of parasitaemia at 10 mg/kg, perorally administered 1 day after infection for 3 days measured after 5 days post infection", "assay_type": "functional", "details": "route oral", "in_short": "as §1"}, "[4]": {"test_system": "Plasmodium berghei", "test": "Antiplasmodial activity against Plasmodium berghei NK65 infected in Swiss Webster mice (Mus musculus) assessed as average parasitaemia at 10 mg/kg, perorally administered 1 day after infection for 3 days measured after 10 days post infection", "assay_type": "functional", "details": "route oral"}, "[5]": {"test_system": "Plasmodium berghei", "test": "Antiplasmodial activity against Plasmodium berghei NK65 infected in Swiss Webster mice (Mus musculus) assessed as survivability at 5 mg/kg, perorally administered 1 day after infection for 3 days measured after 28 days post infection", "assay_type": "functional", "details": "route oral"}, "[6]": {"test_system": "Plasmodium berghei", "test": "Antiplasmodial activity against Plasmodium berghei NK65 infected in Swiss Webster mice (Mus musculus) assessed as parasitaemia cure at 10 mg/kg, perorally administered 1 day after infection for 3 days measured after 28 days post infection", "assay_type": "functional", "details": "route oral", "in_short": "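Male Swiss Webster mice (18-20 g), at least 5 per group, inoculated i.p. with 2×10^7 P. berghei NK-65-parasitized red cells from a donor mouse. Oral dosing (100 μl, in SSV or 0.01 M HCl dilutions) from day one post-infection on a 3-day schedule (modified Peters test). Giemsa-stained tail-blood smears read from day 5 to day 28. Cure means no parasitemia through day 28.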"}, "[7]": {"test_system": "Plasmodium berghei", "test": "Antiplasmodial activity against Plasmodium berghei NK65 infected in Swiss Webster mice (Mus musculus) assessed as average parasitaemia at 50 mg/kg, perorally administered as single dose measured after 5 days of inoculation", "assay_type": "functional", "details": "NK65, 120 h, route oral", "in_short": "(§2)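 Male Swiss Webster mice (18-20 g, ≥5/group) inoculated i.p. with 2×10^7 P. berghei NK-65 parasitized RBC, given a single oral dose (100 μl, SSV or dilute HCl vehicle); parasitemia by Giemsa-stained tail blood smears days 5–28; activity as % decrease versus untreated controls on day 5.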"}, "[8]": {"test_system": "Plasmodium berghei", "test": "Antiplasmodial activity against Plasmodium berghei NK65 infected in Swiss Webster mice (Mus musculus) assessed as average parasitaemia at 1.1 mg/kg, perorally administered 1 day after infection for 3 days measured after 21 days post infection", "assay_type": "functional", "details": "route oral"}, "[9]": {"test_system": "Plasmodium berghei", "test": "Antiplasmodial activity against Plasmodium berghei NK65 infected in Swiss Webster mice (Mus musculus) assessed as average parasitaemia at 10 mg/kg, perorally administered 1 day after infection for 3 days measured after 21 days post infection", "assay_type": "functional", "details": "route oral"}, "[10]": {"test_system": "Plasmodium berghei", "test": "Antiplasmodial activity against Plasmodium berghei NK65 infected in Swiss Webster mice (Mus musculus) assessed as average parasitaemia at 5 mg/kg, perorally administered 1 day after infection for 3 days measured after 21 days post infection", "assay_type": "functional", "details": "route oral"}, "[11]": {"test_system": "Plasmodium berghei", "test": "Antiplasmodial activity against Plasmodium berghei NK65 infected in Swiss Webster mice (Mus musculus) assessed as average parasitaemia at 10 mg/kg, perorally administered 1 day after infection for 3 days measured after 28 days post infection", "assay_type": "functional", "details": "route oral", "in_short": "as §1"}, "[12]": {"test_system": "Plasmodium berghei", "test": "Antiplasmodial activity against Plasmodium berghei NK65 infected in Swiss Webster mice (Mus musculus) at 1.1 mg/kg, po", "assay_type": "functional", "in_short": "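Male Swiss Webster mice (18-20 g), at least 5 per group, inoculated i.p. with 2×10^7 P. berghei NK-65 parasitized red cells from a donor mouse. Oral dosing (100 μl, in SSV or dilute HCl) from day one after infection, three-day modified Peters suppressive schedule. Giemsa-stained tail blood smears from day 5 through day 28. Inhibition is % parasitemia drop on day 5 versus untreated controls. Cure means no parasitemia through day 28.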"}, "[13]": {"test_system": "Plasmodium berghei", "test": "Antiplasmodial activity against Plasmodium berghei NK65 infected in Swiss Webster mice (Mus musculus) at 5 mg/kg, po", "assay_type": "functional"}, "[14]": {"test_system": "Plasmodium berghei", "test": "Antiplasmodial activity against Plasmodium berghei NK65 infected in Swiss Webster mice (Mus musculus) assessed as average parasitaemia at 200 mg/kg, perorally administered 1 day after infection measured after 7 days post infection", "assay_type": "functional", "details": "route oral"}, "[15]": {"test_system": "Plasmodium berghei", "test": "Antiplasmodial activity against Plasmodium berghei NK65 infected in Swiss Webster mice (Mus musculus) assessed as average parasitaemia at 50 mg/kg, perorally administered 1 day after infection measured after 10 days post infection", "assay_type": "functional", "details": "route oral"}, "[16]": {"test_system": "Plasmodium berghei", "test": "Antiplasmodial activity against Plasmodium berghei NK65 infected in Swiss Webster mice (Mus musculus) assessed as average parasitaemia at 50 mg/kg, perorally administered 1 day after infection measured after 14 days post infection", "assay_type": "functional", "details": "route oral", "in_short": "as §2"}, "[17]": {"test_system": "Plasmodium berghei", "test": "Antiplasmodial activity against Plasmodium berghei NK65 infected in Swiss Webster mice (Mus musculus) assessed as average parasitaemia at 100 mg/kg, perorally administered 1 day after infection measured after 14 days post infection", "assay_type": "functional", "details": "route oral", "in_short": "as §2"}, "[18]": {"test_system": "Plasmodium berghei", "test": "Antiplasmodial activity against Plasmodium berghei NK65 infected in Swiss Webster mice (Mus musculus) assessed as average parasitaemia at 50 mg/kg, perorally administered 1 day after infection measured after 21 days post infection", "assay_type": "functional", "details": "route oral", "in_short": "as §2"}, "[19]": {"test_system": "Plasmodium berghei", "test": "Antiplasmodial activity against Plasmodium berghei NK65 infected in Swiss Webster mice (Mus musculus) assessed as average parasitaemia at 200 mg/kg, perorally administered 1 day after infection measured after 28 days post infection", "assay_type": "functional", "details": "Plasmodium berghei, NK65, route oral", "in_short": "as §2"}, "[20]": {"test_system": "Plasmodium berghei", "test": "Antiplasmodial activity against Plasmodium berghei NK65 infected in Swiss Webster mice (Mus musculus) assessed as parasitaemia cure at 50 mg/kg, perorally administered 1 day after infection measured after 28 days post infection", "assay_type": "functional", "details": "route oral", "in_short": "(§3)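 P. berghei NK-65 infection in male Swiss Webster mice (18-20 g; 2×10^7 parasitized erythrocytes i.p.; ≥5 per group). A single oral dose of 100 μl, diluted in SSV or 0.01 M HCl, then observation for toxicity signs and body weight. Parasitemia read from Giemsa-stained tail smears from day 5 through day 28. Mice free of parasitemia through day 28 counted as cured.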"}, "[21]": {"test_system": "Plasmodium berghei", "test": "Antiplasmodial activity against Plasmodium berghei NK65 infected in Swiss Webster mice (Mus musculus) assessed as parasitaemia cure at 100 mg/kg, perorally administered 1 day after infection measured after 28 days post infection", "assay_type": "functional", "details": "route oral", "in_short": "as §3"}, "[22]": {"test_system": "Mus musculus", "test": "Toxicity in Plasmodium berghei NK65 infected Swiss Webster mice (Mus musculus) assessed as behavioral change at 100 mg/kg, perorally", "assay_type": "organism-based", "parameters": "dose 100 mg/kg, route oral", "details": "in vivo, po", "in_short": "as §3"}, "[23]": {"test_system": "Mus musculus", "test": "Toxicity in Plasmodium berghei NK65 infected Swiss Webster mice (Mus musculus) at 10 mg/kg, intraperitoneally for 3 days administered 1 day after infection measured after 5 days post infection", "assay_type": "organism-based", "parameters": "dose 10 mg/kg, route intraperitoneal", "details": "in vivo, ip, 120 h"}, "[24]": {"test_system": "HeLa", "test": "Cell cycle arrest in human HeLa cells assessed as increase in S phase accumulation at 20 uM after 24 hrs by FACS analysis", "assay_type": "functional"}},
  "data": [
    {"smiles": "O[C@]12C=C(c3nccc4c3[nH]c3ccccc34)[C@@H]3CCN(CCCC/C=C\\CC1)C[C@@]31C[C@@H]3/C=C\\CCCCN3[C@H]12", "note": "[MANZAMINE A]", "values": [
      {"measurement": "IC50", "setting": "[1]", "value": 1, "unit": "µg/mL"},
      {"measurement": "inhibition in vivo at 3.3 mg/kg", "setting": "[2]", "value": 88, "unit": "%"},
      {"measurement": "inhibition in vivo at 10 mg/kg", "setting": "[3]", "value": 98, "unit": "%"},
      {"measurement": "inhibition in vivo at 10 mg/kg", "setting": "[4]", "value": 0.4, "unit": "%"},
      {"measurement": "inhibition in vivo at 5 mg/kg", "setting": "[5]", "value": 100, "unit": "%"},
      {"measurement": "inhibition in vivo at 10 mg/kg", "setting": "[6]", "value": 75, "unit": "%"},
      {"measurement": "inhibition in vivo at 50 mg/kg", "setting": "[7]", "value": 0, "unit": "%"},
      {"measurement": "inhibition in vivo at 1.1 mg/kg", "setting": "[8]", "value": 39.6, "unit": "%"},
      {"measurement": "inhibition in vivo at 10 mg/kg", "setting": "[9]", "value": 1.9, "unit": "%"},
      {"measurement": "inhibition in vivo at 5 mg/kg", "setting": "[10]", "value": 21.7, "unit": "%"},
      {"measurement": "inhibition in vivo at 10 mg/kg", "setting": "[11]", "value": 3.3, "unit": "%"},
      {"measurement": "inhibition in vivo at 1.1 mg/kg", "setting": "[12]", "value": 26.5, "unit": "%"},
      {"measurement": "inhibition in vivo at 5 mg/kg", "setting": "[13]", "value": "> 30", "unit": "%"},
      {"measurement": "inhibition in vivo at 200 mg/kg", "setting": "[14]", "value": 0, "unit": "%"},
      {"measurement": "inhibition in vivo at 50 mg/kg", "setting": "[15]", "value": 0, "unit": "%"},
      {"measurement": "inhibition in vivo at 50 mg/kg", "setting": "[16]", "value": 1, "unit": "%"},
      {"measurement": "inhibition in vivo at 100 mg/kg", "setting": "[17]", "value": 0, "unit": "%"},
      {"measurement": "inhibition in vivo at 50 mg/kg", "setting": "[18]", "value": 5.2, "unit": "%"},
      {"measurement": "inhibition in vivo at 200 mg/kg", "setting": "[19]", "value": 0, "unit": "%"},
      {"measurement": "inhibition in vivo at 50 mg/kg", "setting": "[20]", "value": 60, "unit": "%"},
      {"measurement": "inhibition in vivo at 100 mg/kg", "setting": "[21]", "value": 100, "unit": "%"},
      {"measurement": "Activity", "setting": "[22]", "value": "Non-toxic"},
      {"measurement": "Activity", "setting": "[23]", "value": "Toxic"},
      {"measurement": "Activity", "setting": "[24]", "value": 67.2, "unit": "%"}
    ]}
  ]
}
